High-throughput results: PubChem, several laboratories
T cell HTS: modulators of CD8 T cell-vesicle binding, primary screen, mouse 2C CD8+ T cells, flow cytometry; 2C CD8+ T cell-vesicle binding; active compounds read low; response (vesicle binding), % at 7 µM; 330,000 compounds, 0.068% hits; AID 2052, 2009;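 active = response, share of CD8 T cells binding vesicles, and their 90th percentile fluorescence all below set limits, cut at about 80% in these data, passing the limit was not always enough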;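 note: values below 100% mean blocked vesicle binding to the CD8+ T cells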
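Read-out – percent CD8+ FL2 mean versus row control · System – murine 2C transgenic CD8+ T lymphocytes · Times – 1.5 h cell–vesicle binding at 37 °C, then 20 min icy labelling · Control set – naked vesicles low, QL9 vesicles with vehicle high · Detection – cytometric PE anti-B7-1 and Alexa647 anti-CD8 signals after 1% paraformaldehyde fixation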
GRK2 inh: compounds blocking aptamer binding on GRK2 – biochemical, human GRK2, bead flow cytometry, HTS, primary screen. Beta-adrenergic receptor kinase 1 (Homo sapiens), P25098. FAM-aptamer displacement from GRK2. inhibition of aptamer binding, % at 10 µM. 330,000 compounds, 0.59% hits;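 active = inhibition of aptamer binding above 40%, roughly 3 SD of noise, on plates passing a quality check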;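 note: median bead fluorescence of bound FAM aptamer so fluorescent compounds give negative values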
proCasp7 act: procaspase-7 activators, primary screen, counter-screen for procaspase-3 activator project, biochemical, absorbance, HTS, human; Caspase-7 (Homo sapiens), P55210; recombinant procaspase-7, Ac-DEVD-pNA absorbance 405 nm; D23A/D198A/D206A triple mutant, cannot self-cleave; scale: DMSO 0, 5 µM enzyme 100; activation, % at 8.5 µM; 330,000 compounds, 0.093% hits; AID 463210, 2010;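 active = percent activation above the screen-wide mean plus 3 SD, cut at about 25% in these data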
Target sequence (P55210 whole entry D23A/D198A/D206A): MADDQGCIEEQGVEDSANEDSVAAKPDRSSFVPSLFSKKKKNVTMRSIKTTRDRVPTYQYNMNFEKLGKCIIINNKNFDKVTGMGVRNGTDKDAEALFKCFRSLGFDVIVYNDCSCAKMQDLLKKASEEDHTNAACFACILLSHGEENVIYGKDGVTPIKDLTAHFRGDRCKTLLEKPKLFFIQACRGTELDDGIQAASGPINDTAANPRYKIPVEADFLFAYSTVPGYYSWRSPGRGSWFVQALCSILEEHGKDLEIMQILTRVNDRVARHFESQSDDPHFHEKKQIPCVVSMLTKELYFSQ
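System: Uncleavable procaspase-7 mutant enzyme; Amount: 2 µM procaspase-7 mutant as dispensed; Schedule: 1 h compound preincubation, 2 h substrate cleavage, 25 °C; Measured by: 405 nm absorbance of p-nitroaniline; Evaluation: percent activation from buffer-corrected 0–120 min absorbance change; Control set: low DMSO alone, high DMSO plus 5 µM PC-7.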
proCasp3 act: activators of human procaspase-3 D3A mutant, primary screen, biochemical, absorbance, PC-3 D3A mutant, single concentration; 330,000 compounds, 0.11% hits; recombinant procaspase-3 D3A, Ac-DEVD-pNA absorbance 405 nm; AID 463141, 2010; Caspase-3 (Homo sapiens), P42574; activation, % at 8.5 µM;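 active = activation above the mean of all tested compounds plus 3 SD, cut at about 21% in these data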
Target sequence (P42574 whole entry D9A/D28A/D175A): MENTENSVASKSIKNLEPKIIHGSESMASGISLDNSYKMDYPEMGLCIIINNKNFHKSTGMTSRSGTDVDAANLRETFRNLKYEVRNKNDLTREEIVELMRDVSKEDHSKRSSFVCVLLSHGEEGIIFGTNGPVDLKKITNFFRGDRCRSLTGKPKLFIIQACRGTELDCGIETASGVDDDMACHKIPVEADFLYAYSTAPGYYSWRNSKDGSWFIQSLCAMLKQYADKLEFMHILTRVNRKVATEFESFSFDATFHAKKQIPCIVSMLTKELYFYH
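Technique: 405 nm absorbance of p-nitroaniline, reads at 0 and 120 min; Test system: Procaspase-3 D3A mutant; Incubation: 1 h enzyme-compound preincubation, then 2 h substrate reaction, 25 °C; Repeats: singlicate, each compound tested once; Benchmarks: low control DMSO wells, high control DMSO plus 5 µM PC-3 D3A.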
aDG glyco act: activators of alpha-DG glycosylation, primary screen, uHTS, Pro5-aDG cells, AlphaScreen | alpha-DG glycosylation AlphaScreen (IIH6); 0% Pro5, 100% B10-LARGE cell signal | activation, % at 10 µM | 360,000 compounds, 0.22% hits | AID 624168, 2012;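 active = activation of at least 8% versus controls, or a plate z-score of at least 8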;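 note: Pro5 are CHO cells carrying HIG-tagged alpha-DG that lacks glycosylation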
CaV13 FRET inh: Disruptors of the CACNA1D IQ motif to Ca2+-dependent inactivation inhibitor domain association, primary screening, Förster resonance energy transfer in intact living …; HEK cells, CFP/YFP FRET ICDI-IQ, plate reader, 10 min; percent FRET-ratio fall versus neutral wells; AID 743397; 340,000 compounds, 0.098% hits; inhibition, % at 12.3 µM;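 active = mean replicate inhibition of at least 30% and at least 1% of replicates passing that level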
aDG glyco conf: alpha-DG glycosylation enhancers, retest, confirmation, single concentration, Pro5-aDG cells. shares compounds with aDG glyco act. activation, % at 10 µM (by protocol). 600 compounds, 17% hits. IIH6 AlphaLISA; scaled to LARGE-overexpressing B10 cells as 100%. AID 651671, 2012;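 active = activation of at least 7% in one or more replicates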;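 note: cells exposed to compound for two days before detection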
Hits are given with their value; i = inactive; nt = no result shown. Hits are enriched below; roughly 1.1% of the tested compounds scored in any of these assays.

SMILES	T cell HTS	GRK2 inh	proCasp7 act	proCasp3 act	aDG glyco act	CaV13 FRET inh	aDG glyco conf
O=C(COc1ccc(NS(=O)(=O)c2ccc(F)cc2)cc1)N1CCOCC1	i	i	i	i	11	i	i
COc1ccc(NC(=O)Nc2cccc(NC(C)=O)c2)c(OC)c1	i	i	i	i	i	i	nt
CC(C)S(=O)(=O)N1CCN(c2ccnc3cc(Cl)ccc23)CC1	i	i	i	i	i	i	nt
O=C(NCCc1ccccc1)c1ccc(-c2ccccc2C(F)(F)F)o1	i	i	i	i	nt	i	nt
Cc1ccccc1NC(=O)Cc1nc(COC(=O)c2cc(Br)ccc2O)cs1	i	i	i	i	i	i	nt
Cn1c(=N)n(CC(=O)c2ccc(F)cc2)c2ccccc21	i	i	i	i	3.8	i	i
CC(C)(CCl)C(=O)Nc1ccnc(-c2ccncc2)n1	i	i	i	i	i	i	nt
CC(C)Nc1nc(-c2ccccn2)nc(-c2ccccc2)c1C#N	i	i	i	i	8.8	i	i
Cc1ccccc1NC(=O)c1c(C)nc(SCC(=O)OCc2ccccc2)c(C#N)c1-c1ccc(F)cc1	i	i	i	i	i	i	nt
CCOc1ccc(CCNC(=O)COC(=O)c2cc(OC)cc(OC)c2)cc1OCC	i	i	i	i	24	i	i
O=C(NCCCN1CCOCC1)c1ccc(S(=O)(=O)Nc2ccccc2)cc1	i	i	i	i	i	i	nt
Cc1ccc2c(Cl)c(C(=O)N/N=C/c3cccn3C)sc2c1	i	i	i	i	i	i	nt
CC(=O)c1c(C)[nH]c(C(=O)OCC(=O)Nc2ccc(Cl)cc2[N+](=O)[O-])c1C	i	i	i	i	8.4	i	i
CC(C)[C@@H](C)/C=C/[C@@H](C)[C@H]1CC[C@@H]2[C@]1(C)CCC1[C@]23C=C[C@]2(C[C@@H](O)CC[C@]12C)N(C(=O)Cc1ccccc1)O3 (stereo partly drawn)	nt	nt	nt	nt	nt	i	nt
COc1ccccc1Cc1c(-c2cccc(Br)c2)nc2c(C)cc(Br)cn12	nt	nt	nt	nt	i	i	nt
Cc1ccccc1NC(=O)COc1coc(CN2CCCc3ccccc32)cc1=O	i	i	i	i	i	i	nt
Clc1ccc(SCc2cc(N3CCOCC3)nc(-c3ccccn3)n2)cc1	i	i	i	i	8.5	i	4.0
COCCn1c(SCC#N)nnc1-c1ccc(OC)cc1	i	i	i	i	4.7	nt	i
O=C(OCc1ccccc1)N1CCC2CC1c1cc(Cl)ccc12 (stereo not drawn)	nt	nt	nt	nt	9.7	i	i
O=C(N[C@@H]1CCC(=O)N(CC[C@H](Sc2ccc(Br)cc2)c2ccccc2)CC1)OCc1ccccc1	i	i	i	i	9.1	i	i
COCC1CCN(C(=O)c2cc(COc3ccc4ncccc4c3)on2)CC1	i	i	i	i	6.7	i	i
C/C(=N/NC(=O)C(O)(c1ccccc1)c1ccccc1)c1ccc([N+](=O)[O-])o1	i	i	i	i	8.2	i	3.7
CCOc1ccc(-n2cc(C(=O)N3CCCCCC3)c3cc(OC)c(OC)cc3c2=O)cc1	i	i	i	i	5.5	i	9.9
CC1CCN(S(=O)(=O)N2CCCC(C(=O)NCc3ccccc3Cl)C2)CC1 (stereo not drawn)	i	i	i	i	i	i	nt
CN(C)CCCNC(=O)C[C@H]1C[C@H](C(=O)N2CCOCC2)[C@@]2(C)c3[nH]c4ccc(Cl)cc4c3CCN2C1=O	nt	i	i	i	5.2	i	i
SMILES	T cell HTS	GRK2 inh	proCasp7 act	proCasp3 act	aDG glyco act	CaV13 FRET inh	aDG glyco conf
CCOc1ccc(NC(=O)c2ccc(F)c(S(=O)(=O)N3CCN(c4ccccn4)CC3)c2)cc1	i	i	i	i	5.0	i	2.1
CCCCN(C(=O)CCNC(=O)NC12CC3CC(CC(C3)C1)C2)c1c(N)n(CCC)c(=O)[nH]c1=O	i	i	i	i	5.1	i	i
N#Cc1ccsc1NC(=O)c1cccc(-n2cnnn2)c1	i	i	i	i	11	i	7.1
CC(C)COc1ccc(CSCCNC(=S)Nc2ccccc2)cc1	i	i	i	i	4.6	nt	4.9
O=C(O)Cc1sc(-c2ccccc2)nc1-c1ccccc1	i	i	i	i	i	i	nt
CCOc1ccc(/C(O)=C2/C(=O)C(=O)N(CCCN3CCOCC3)C2c2ccc(F)cc2)cc1C (stereo not drawn)	i	i	i	i	i	i	nt
Cn1c(CC2C(=O)Nc3ccc(Br)cc32)nc2ccccc2c1=O (stereo not drawn)	i	i	i	i	5.2	i	i
COc1cc(/C=C/C(=O)Nc2nc3ccc(S(=O)(=O)NC(C)C)cc3s2)cc(OC)c1OC	i	i	i	i	8.2	i	6.1
CO[C@H]1O[C@H](C)[C@@H](O)C[C@H]1NC(=O)OCc1ccccc1	i	i	i	i	i	i	nt
O=[N+]([O-])c1ccc(N2N=C(c3ccccc3)CC2c2ccccc2O)cc1 (stereo not drawn)	i	i	nt	nt	i	i	nt
O=C1NCCn2ccc(=O)cc21	i	i	i	i	i	i	nt
CCOc1ccc(NC(=O)c2ccc(F)c(S(=O)(=O)N3CCCC3)c2)cc1	nt	nt	nt	nt	i	i	nt
Cc1cc(NCc2ccccn2)n2ncc(-c3ccc(Cl)cc3)c2n1	i	nt	i	i	3.0	i	4.6
NC(=O)c1ncn([C@@H]2O[C@H](C(=O)N[C@H](Cc3c[nH]c4ccccc34)C(=O)N3CCN(C(=O)N4CCCCC4)CC3)[C@@H](O)[C@H]2O)n1	nt	nt	nt	nt	nt	i	nt
Cc1ccc(-n2nc3cc(C)c(N)cc3n2)cc1	i	i	i	i	i	i	nt
O=C(CN1C(=O)c2ccc(Br)cc2C1=O)NCC1CCCO1 (stereo not drawn)	i	i	i	i	5.5	i	i
CSCCNC(=O)c1cccc(Cl)c1	i	i	i	i	i	i	nt
Cn1c(=N)n(CC(=O)c2ccc(Br)cc2)c2ccccc21	i	i	i	i	4.8	i	6.1
N#C/C(=C\c1cccc(Cl)c1)c1n[nH]c(Cn2cncn2)n1	i	i	i	i	2.9	i	i
Cc1nn(C)cc1CNC(=O)COc1ccc(Cl)cc1Cl	i	i	i	i	15	i	i
Cc1nc(-c2nc(-c3c(C(=O)NNC(=O)c4ccc(Cl)cc4)noc3C)cs2)cs1	i	i	i	i	i	i	nt
